# Data as given in ChEMBL document CHEMBL4732112, “Synthesis and in vitro evaluation of novel spiroketopyrazoles as acetyl-CoA carboxylase inhibitors and potential antitumor agents” (Eur J Med Chem, 2021).
# Tests used:
# A549 [1] = experiment: Antiproliferative activity against human A549 cells assessed as cell growth inhibition at 10 uM after 72 hrs by MTT assay relative to control; type: functional; settings: read-out: GI
# Method in brief: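 Cells were DMEM/10% FBS cultures at 37 °C, 5% CO2, seeded at 3×10^3 per well and exposed for 72 h after 24 h attachment. Read-out was MTT with formazan in DMSO and absorbance at 550 nm, expressed as inhibition rate versus control.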
# A549 [2] = experiment: Antiproliferative activity against human A549 cells assessed as cell growth inhibition after 72 hrs by MTT assay; type: functional, cell-based; settings: A549, 72 h
# Method in brief: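 HepG2, A549 or MDA-MB-231 cells grown in DMEM with 10% FBS and penicillin/streptomycin at 37 °C, 5% CO2. Seeded at 3×10^3 per well, left 24 h, then exposed to a range of concentrations for 72 h. MTT added for 4 h, formazan dissolved in DMSO, absorbance read at 550 nm. Mean ± SD, n=3.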
# Acetyl-CoA carboxylase 1 = Acetyl-CoA carboxylase 1 (Homo sapiens, UniProt Q13085); experiment: Inhibition of ACC1 in human HepG2 cells assessed as reduction in intracellular malonyl-CoA level at 10 uM measured after 48 hrs by ELISA relative to control; type: cell-based
# Method in brief: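 HepG2 cells plated and exposed to the compound at several concentrations for 48 h. Cells washed with PBS, lysed in 1% Triton X-100 and spun 12000 rpm, 4 °C, 15 min. Malonyl-CoA measured by ELISA kit and triglyceride by GPO-POP kit, each normalised to BCA protein. Reported relative to control, mean ± SD, n=3.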
# HepG2 [3] = experiment: Antiproliferative activity against human HepG2 cells assessed as cell viability at 0.5 uM measured after 5 days in presence of 10 uM palmitate by MTT assay relative to control; type: functional; settings: HepG2, 120 h, time 5 day, read-out: Activity
# Method in brief: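 HepG2 treated with 0.5 μM plus 0, 10 or 25 μM palmitate for 1, 3 and 5 days. Palmitate was complexed with 5% fatty-acid-free BSA from a 5 mM solution, then diluted in serum-free DMEM to final concentration. Viability (% control) by MTT. Mean ± SD, n=3.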
# HepG2 [4] = experiment: Cell cycle arrest in human HepG2 cells assessed as accumulation at G0/G1 phase at 5 uM measured after 48 hrs by propidium iodide staining based flow cytometry (reference value: 56.24%); type: functional
# HepG2 [5] = experiment: Cell cycle arrest in human HepG2 cells assessed as accumulation at S phase at 5 uM measured after 48 hrs by propidium iodide staining based flow cytometry (reference value: 30.18%); type: functional
# HepG2 [6] = experiment: Cell cycle arrest in human HepG2 cells assessed as accumulation at G0/G1 phase at 10 uM measured after 48 hrs by propidium iodide staining based flow cytometry (reference value: 56.24%); type: functional
# HepG2 [7] = experiment: Induction of apoptosis in human HepG2 cells assessed as necrotic cells at 1 uM measured after 48 hrs by Annexin V-FITC/propidium iodide staining based flow cytometry (reference value: 0.22%); type: functional
# Method in brief: (§1)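 HepG2 cells incubated with the stated concentrations for 48 h, harvested, and stained with Annexin V-FITC and propidium iodide protected from light. Viable, early apoptotic, late apoptotic and necrotic fractions quantified by flow cytometry. Mean ± SD, n=3.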
# HepG2 [8] = experiment: Induction of apoptosis in human HepG2 cells assessed as viable cells at 10 uM measured after 48 hrs by Annexin V-FITC/propidium iodide staining based flow cytometry (reference value: 95.6%); type: functional; settings: read-out: Activity; method in brief: as §1
# HepG2 [9] = experiment: Induction of apoptosis in human HepG2 cells assessed as early apoptotic cells at 10 uM measured after 48 hrs by Annexin V-FITC/propidium iodide staining based flow cytometry (reference value: 4.03%); type: functional; method in brief: as §1
# HepG2 [10] = experiment: Induction of apoptosis in human HepG2 cells assessed as reduction in Bcl2 expression measured after 48 hrs by Western blot analysis; type: functional, cell-based; settings: dose 1-10 µM
# Method in brief: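 Western blots for Bcl-2, Bax, cleaved caspase-3 and cleaved PARP in HepG2 cells after 48 h treatment (1, 5, 10 μM for PARP). Lysates cleared, protein quantified by BCA, run on SDS-PAGE to PVDF, blocked in 5% BSA, primary overnight at 4 °C, DyLight 800 secondary. Infrared scanning and densitometry normalized to β-actin. Mean ± SD, n=3.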
# HepG2 [11] = experiment: Antiproliferative activity against human HepG2 cells assessed as combination index at 0.175 uM measured after 72 hrs in presence of 0.35 uM doxorubicin by MTT assay; type: functional
structure (smiles),measurement,setting,value
CC(C)(C)n1cc2c(n1)C(=O)CC1(CCN(C(=O)c3cc(-c4ccncc4)nc4ccccc34)CC1)O2,inhibition of growth at 10 µM,A549 [1],79.3%
same,IC50,A549 [2],550 nM
same,inhibition,Acetyl-CoA carboxylase 1,31.4%
same,viability at 0.5 µM,HepG2 [3],68.9%
same,Activity,HepG2 [4],78.83%
same,Activity,HepG2 [5],14.71%
same,Activity,HepG2 [6],88.61%
same,Activity,HepG2 [7],3.61%
same,viability at 10 µM,HepG2 [8],12.2%
same,Activity,HepG2 [9],41.6%
same,Activity,HepG2 [10],Dose-dependent effect
same,CI,HepG2 [11],0.737
